MT1-MMP txn act: MT1-MMP promoter transcription activation | 0.16% of 86,000 active | activation factor at 10 µM | HT1080 MT1-MMP promoter luciferase reporter, luminescence, overnight; stronger effect = higher value | AID 750;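 active = activation factor of at least 2 for MT1-MMP transcription at 10 µM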
MMP13 inh: blocks human MMP13 activity. P45452. MMP-13 fTHP FRET cleavage, Mca fluorescence. inhibition, % at 4 µM. 0.07% of 65,000 active. AID 570;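 active = inhibition above the mean of compound-free control plate wells plus 3 SD, cut at about 14% in these data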;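 note: 0% = DMSO wells and 100% = wells with reference MMP-13 inhibitor after basal subtraction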
RORa activator: activates the human nuclear receptor RORA; P35398; CHO-K1 Gal4-RORA LBD luciferase reporter, luminescence; percent increase over mock-subtracted basal signal; activation, % at 10 µM; 1.5% of 65,000 active;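 active = activation above the mean of all tested compounds plus 3 SD, cut at about 49% in these data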;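 note: 0% = DMSO-treated RORA cells and 100% = added signal equal to DMSO minus mock-transfected cells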
TNAP act DEA: activates human TNAP at intermediate phosphate acceptor concentration; activation factor at 20 µM; purified TNAP, CDP-star luminescence, 100 mM DEA, 30 min; stronger effect = higher value; scale: 0 levamisole-inhibited, 1 vehicle-only enzyme; 64,000 tested, under 10 active;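 active = activation factor of at least 2 at 20 µM, relative to controls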
SF-1 act: activates the human nuclear receptor SF-1. Q13285. CHO-K1 Gal4-SF-1 LBD luciferase reporter; % increase over DMSO SF-1-specific signal. activation, % at 10 µM. 1.9% of 65,000 active;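 active = activation above the mean activation of all tested compounds plus 3 SD, cut at about 50% in these data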
Target sequence (Q13285 whole entry, looked up, the tested form may be a part): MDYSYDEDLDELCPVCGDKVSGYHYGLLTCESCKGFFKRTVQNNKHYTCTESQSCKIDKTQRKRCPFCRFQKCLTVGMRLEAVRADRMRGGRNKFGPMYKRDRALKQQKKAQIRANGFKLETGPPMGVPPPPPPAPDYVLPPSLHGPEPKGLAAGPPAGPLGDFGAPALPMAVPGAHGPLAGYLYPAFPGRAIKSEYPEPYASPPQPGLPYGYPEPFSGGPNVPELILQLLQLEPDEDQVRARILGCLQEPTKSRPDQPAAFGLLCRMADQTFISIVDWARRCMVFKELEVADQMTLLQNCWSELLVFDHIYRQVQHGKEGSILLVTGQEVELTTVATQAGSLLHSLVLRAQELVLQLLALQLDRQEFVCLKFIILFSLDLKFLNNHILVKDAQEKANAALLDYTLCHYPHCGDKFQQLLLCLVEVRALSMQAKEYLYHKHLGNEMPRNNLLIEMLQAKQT
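Assay system: CHO-K1 cells co-transfected with Gal4 DBD–human SF-1 LBD, 5xGal4 luciferase reporter / Input: 4,000 cells per well / Incubation: 20 h compound exposure at 37 °C after 1 h cell settling / Detection: SteadyLite luciferase luminescence / Control set: DMSO negative control and −SF1 background wells / Replication: one test per compound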
* hit, by the source's call; i = inactive; x = not tested or not shown. An excerpt weighted towards active compounds, which were near 2.1% of everything screened.

SMILES | MT1-MMP txn act | MMP13 inh | RORa activator | TNAP act DEA | SF-1 act
COc1ccc(-n2c(O)c(Cc3ccccc3)c(=O)n3nc(-c4ccccc4)c(=O)cc23)cc1 | 1.1 | x | x | x | x
Cn1cc(Cl)c(-c2nc3ccccc3[nH]2)n1 | 1.2 | 0 | 56* | 0.9 | 44
O=C(c1ccccc1Nc1ccc(SC(F)F)cc1)N1CCCCCC1 | 1.1 | x | x | x | x
C=CCn1c(Cc2cccs2)nnc1SC/C=C/c1ccccc1 | 1.1 | x | x | x | x
CCOC(=O)N1CCN(C(=O)C2CCCN(c3nc4ccc(OCC)cc4s3)C2)CC1 (configuration not stated) | 1.2 | 1 | 34 | 0.9 | -12
CCOC(=O)Cc1cc(=O)n2[nH]c(-c3ccccc3)cc2n1 | 1.3 | x | x | x | x
COc1cccc(-c2nn(-c3ccccc3)cc2CO)c1 | 1.7 | 0 | 62* | 0.9 | 46
O=C(Nc1ccc(N2CCOCC2)cc1)c1cc2ccccc2o1 | 1.6 | 3 | 74* | 0.8 | 47
N#Cc1c(/N=C/c2cccs2)sc2c1CCC2 | 1.4 | 3 | -22 | 0.9 | 31
O=C(Nc1ccc(Cl)cc1)OCCn1nnnc1C(c1ccccc1Cl)N1CCOCC1 (configuration not stated) | 1.2 | x | x | x | x
c1ccc(-c2noc(-c3cccc4ccccc34)n2)cc1 | 2* | -9 | 61* | 1 | 65*
CCCc1cc(C(=O)Nc2cccnc2)no1 | 1.4 | -4 | 14 | 0.9 | -1
O=C(NC1CCCCC1)c1ccccc1NC(=O)C1CC(=O)N(c2ccc(Cl)cc2)C1 (configuration not stated) | 1.3 | x | x | x | x
O=C(Cc1ccc(Br)cc1)c1ccc(O)cc1O | 1.5 | 0 | 37 | 0.9 | 84*
Oc1c(Cl)cc(Cl)cc1CNc1ccc(Br)cn1 | 1.1 | -1 | -5 | 0.8 | 20
COc1ccc(-c2nc(C#N)c(NC(C)c3ccccc3)o2)cc1OC (configuration not stated) | 1.3 | -154 | 11 | 1 | 8
c1cncc(-c2noc(-c3cccc4ccccc34)n2)c1 | 1.4 | x | x | x | x
CCCN1C(=O)/C(=C2\SC(N3CCCCC3)=NC2=O)c2ccccc21 | 1.6 | 5 | 65* | 0.8 | 81*
O=C(Nc1nnc(C23CC4CC(CC(C4)C2)C3)s1)c1ccco1 | 2* | 1 | 91* | x | 21
Cc1nn(-c2ccccn2)c2c1-c1nc(N)ncc1CC2 | 1.9 | -48 | 51* | 1.1 | 45
O=C(COc1ccccc1)Nc1nc2ccccc2[nH]1 | 1.4 | 4 | 55* | 1 | 60*
Nc1cccc(-c2nc3ccc(N)cc3s2)c1 | 0.3 | i | -57 | 0.8 | -61
Cc1nc2c(C(=O)N3CCN(C)CC3)cnn2c(C)c1Cc1ccc(Cl)cc1 | 1.2 | x | x | x | x
COc1ccccc1C(=O)Nc1ccc2c(c1)OCCO2 | 1.6 | 4 | 33 | 0.9 | 76*
COC(=O)C1=C(C)N(CCCC(=O)O)C(=O)NC1c1cccc(OC)c1 (configuration not stated) | 1.1 | x | x | x | x
SMILES | MT1-MMP txn act | MMP13 inh | RORa activator | TNAP act DEA | SF-1 act
C=CCSc1n[nH]c(-c2ccc(OC)cc2)n1 | 1.4 | 2 | 63* | 0.4 | 68*
CCCCOc1ccc(C(=O)Nc2cccc(C)n2)cc1 | 0.8 | 3 | 55* | 0.9 | 59*
c1ccc(-n2ncc3c(NCc4ccco4)ncnc32)cc1 | 1.5 | 6 | 90* | 0.8 | 77*
CCOC(=O)Cc1csc(NC(=O)c2cccs2)n1 | 1.4 | 3 | 22 | 0.9 | 43
CCc1cc2c(=O)c(-c3ccc4c(c3)OCCO4)coc2cc1OC(=O)c1ccco1 | 0.6 | -2 | 29 | 0.9 | 66*
Cc1cc(N)c(NC2=CC(=O)CC(C)(C)C2)cc1C | 1.1 | -3 | 70* | 0.9 | 9
COc1ccc(NC(=O)c2ccco2)c(OC)c1 | 1.6 | 0 | 30 | 1 | 48
O=C(CC(Nc1ccccc1)C(=O)O)c1ccccc1 (configuration not stated) | 0.8 | 6 | 59* | 0.8 | 35
O=C(Nc1ccc2c(c1)OCO2)c1ccc(CN2CCOCC2)cc1 | 1.5 | 6 | 49* | 0.9 | 52*
CN=c1scc(C)n1/N=C/c1ccc(O)c(O)c1O | 0.9 | x | x | x | x
CC(=O)Nc1ccc(NC(=O)c2ccco2)cc1 | 1.5 | 2 | 31 | 0.9 | 27
CCOC(=O)c1ccc(Oc2cc(C)nc(SC)n2)cc1 | 0.8 | 4 | 57* | 0.9 | 31
CCOC(=O)Cc1csc(NC(=O)c2ccoc2C)n1 | 1.4 | -1 | 28 | 1 | 6
CCOc1ccc2nc(N3CCC(C(=O)N4CCN(c5ccccn5)CC4)CC3)sc2c1 | 1.2 | -6 | 73* | 1 | 15
CC(=O)Nc1cccc(NC(=O)C2CC3CCC2C3)c1 (configuration not stated) | 1.1 | 0 | 9 | 1 | 7
CCCOC(=O)c1ccc(NC(=O)C2CCCO2)cc1 (configuration not stated) | 1.3 | -1 | 9 | 0.9 | 68*
COc1ccc(-c2cc3nc(C)cc(NCCO)n3n2)cc1 | 1.2 | -31 | 1 | 0.9 | 8
COc1ccccc1N(CC(=O)NCc1ccccc1)C(=O)CCC(=O)Nc1ccccn1 | 1.3 | x | x | x | x
CCOC(=O)c1sc2nc(NC(=O)c3cccs3)sc2c1C | 1.3 | 3 | 60* | 0.9 | 48
CC1(C)CC(=O)c2cnc(N3CCN(c4ccccc4)CC3)nc2C1 | 1.2 | 2 | 4 | 1 | 1
COc1cc(OC)cc(-c2nc3cc(C)ccc3o2)c1 | 1.3 | -20 | 57* | 0.9 | 72*
CCOc1ccc(NC(=O)c2ccccc2CO)cc1 | 1.6 | 2 | 51* | 0.9 | 71*
CCCn1c(NC(=O)c2ccccc2)nc2ccccc21 | 1.3 | -2 | 22 | 0.9 | 12
Cc1nn(C)cc1/C=C/C(=O)c1cccs1 | 2.5* | x | x | x | x
COC(=O)c1[nH]c2cc(C)ccc2c1NC(=O)CN1CCCc2ccccc21 | 2.2* | -4 | 8 | 1 | 14
SMILES | MT1-MMP txn act | MMP13 inh | RORa activator | TNAP act DEA | SF-1 act
CC(C)C(=O)Nc1cccc(-c2nc3ccccc3o2)c1 | 1.1 | -17 | 24 | 1 | 52*
CCn1nccc1C(=O)Nc1ccc(Cl)cc1Cl | 1.3 | 1 | 31 | 0.9 | 67*
COc1ccc(-c2nnc3c4ccccc4c(C)nn23)cc1 | 2* | x | x | x | x
CCCC[C@@H]1C[C@H]1C(NC(=O)c1cccnc1)c1ccc(Cl)cc1 (some centres not stated) | 1.2 | x | x | x | x
S=C(c1ccc(-c2ccccc2Cl)o1)N1CCOCC1 | 1.7 | -2 | 54* | 0.9 | 37
COc1ccc2nc(NC(=O)c3ccc4ncsc4c3)sc2c1 | 1.6 | -2 | 54* | 1 | 61*
COC(=O)c1ccc(C(NC(=O)OCc2ccccc2)/C(C)=C/[C@@H](C)C(=O)NCc2nc3ccccc3s2)cc1 (some centres not stated) | 1.1 | x | x | x | x
